Shown are actives, neighbours in structure and some others; about 2.9% of the full set was active somewhere.
HTRA1 inh = blocks human HTRA1 serine peptidase; Q92743; recombinant HTRA1, FP-rhodamine activity-based probe, fluorescence polarization; inhibition, % at 5.96 µM; 340,000 compounds, 0.5% hits; AID 504803; in the data active means inhibition above about 36%;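 further: 0% = enzyme with DMSO and 100% = wells lacking enzyme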
PAD4 FP inh = blocks human protein arginine deiminase 4; Q9UM07; inhibition, % at 6.36 µM; 330,000 compounds, 0.41% hits; AID 485272; recombinant PAD4, RCA probe fluorescence polarization;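 active means percent inhibition above a cutoff equal to the mean of all tested compounds plus 3 SD, cut at about 15% in these data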;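 further: 0% = PAD4 with RCA probe and DMSO and 100% = probe without PAD4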
SIAE primary = inhibitors of human sialic acid acetylesterase SIAE; inhibition, % at 9.66 µM; Q9HAT2; SIAE FP-Rh probe binding, fluorescence polarization; 370,000 compounds, 0.69% hits; AID 1053197;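 active means inhibition above a cutoff: mean of compounds within the control limits plus 3 SD of those, cut at about 17% in these data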;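 further: 0% = plate median of compound wells and 100% = probe without SIAE protein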
ABHD4 inh = ABHD4 (mouse) inhibition, primary FP screen. Q8VD66. purified mABHD4, FP-Rh probe fluorescence polarization. inhibition, % at 8.92 µM. 370,000 compounds, 0.54% hits;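 active means inhibition exceeding the mean over every tested compound plus 3 SD, cut at about 30% in these data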;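 further: 0% = plate median of compound wells and 100% = S159A mutant with DMSO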
Target sequence (Q8VD66 whole entry, looked up): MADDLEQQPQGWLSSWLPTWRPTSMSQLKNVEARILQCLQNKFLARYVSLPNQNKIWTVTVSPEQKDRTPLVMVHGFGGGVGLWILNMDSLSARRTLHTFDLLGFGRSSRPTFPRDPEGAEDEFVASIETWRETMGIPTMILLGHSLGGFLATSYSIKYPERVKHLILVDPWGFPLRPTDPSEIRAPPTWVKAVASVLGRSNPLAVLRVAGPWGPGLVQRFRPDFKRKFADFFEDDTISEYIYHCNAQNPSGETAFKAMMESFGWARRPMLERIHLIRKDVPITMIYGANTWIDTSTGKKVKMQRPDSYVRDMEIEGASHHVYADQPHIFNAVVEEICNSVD
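Assay system: mouse ABHD4 enzyme, wild type / Also added: fluorescent activity-based probe FP-Rh / Doses: single nominal dose of 8.92 µM, 0.89% DMSO final / Timing: 45 min compound pre-incubation plus 60 min probe step, 25 °C / Signal: FP readout, ex 525 nm / em 598 nm / Control set: S159A mutant/DMSO as 100%, compound-well median as 0%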
TCR CD3 inh = inhibitors of human TCR-CD3 interaction | TAMRA-labeled TCR probe fluorescence, biochemical | inhibition, % at 9.4 µM | 360,000 compounds, 0.37% hits | AID 651800; in the data active means inhibition above about 19%;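 further: recombinant mutant TCR 2C K166C tagged with TAMRA read by polarization; 0% = receptor in buffer alone and 100% = receptor with positive control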
PRMT1 inh = PRMT1 (human) inhibition, primary screen; Q99873; recombinant PRMT1, activity-based probe fluorescence polarization; inhibition, % at 2.79 µM; 370,000 compounds, 1.3% hits;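 active means inhibition above about 21% made by adding two undisclosed values, limit read from the data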
SIAE confirm = confirmation of human SIAE inhibitors; inhibition, % at 9.66 µM; SIAE FP-Rh activity-based probe, fluorescence polarization; shares compounds with SIAE primary; 2,300 compounds, 13% hits;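 active means mean inhibition of the replicates above the hit cutoff set in the primary screen, cut at about 17% in these data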;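 further: 0% = SIAE with DMSO and probe and 100% = probe without SIAE; inhibitors lower polarization as more probe stays unbound to SIAE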
The depositor's hits bear a star; . = not tested or not shown.

SMILES | HTRA1 inh | PAD4 FP inh | SIAE primary | ABHD4 inh | TCR CD3 inh | PRMT1 inh | SIAE confirm
COc1ccccc1CCNC(=O)c1c(N)[nH]c(C(=O)c2ccccc2)c1-c1ccc(Br)cc1 | . | . | 17.9* | 7.3 | 6.0 | -5.5 | 1.8
CCOC(=O)c1c(C)[nH]c(C)c1S(=O)(=O)N1CCN(c2ccc(F)cc2)CC1 | -4.5 | 1.2 | 19.4* | 1.2 | -6.2 | -0.8 | 2.7
Nc1cc2c3c(cccc3c1)C(=O)N(CCN1CCCC1)C2=O | -2.0 | 1.0 | 5.2 | 6.1 | 6.0 | 11.2 | .
CC(NC(=O)CCn1c(=S)[nH]c2ccsc2c1=O)c1ccccc1 (centres undefined) | 0.7 | -4.6 | 19.1* | 2.5 | -5.0 | 1.6 | 1.3
C(=N\Nc1nc(Nc2ccccc2)nc(N2CCOCC2)n1)/c1c[nH]c2ccccc12 | . | 4.2 | 18.7* | 15.4 | -8.8 | -2.6 | 24.0*
S=c1[nH]nc(-c2ccncc2)n1/N=C/C=C/c1ccco1 | 7.8 | 2.3 | 19.0* | 16.9 | 4.0 | 16.8 | 2.1
CC(=O)N1CCN(c2ccc(NCc3ccccc3)cc2)CC1 | 34.4 | 14.7 | 27.9* | 28.9 | 5.0 | 7.2 | -0.2
COc1ccccc1C=CC(=O)C=Cc1ccccc1OC | -33.2 | . | -7.0 | -6.7 | 1.3 | 3.6 | .
Cc1ccc(S(=O)(=O)CS(=O)(=O)c2ccc(C)cc2)cc1 | -3.0 | . | 0.8 | -2.5 | 3.6 | -3.4 | .
O=C(CN1CCc2onc(-c3cccc(-n4cc(CO)nn4)c3)c2C1=O)N1CCOCC1 | . | . | 1.2 | 3.6 | . | -0.9 | .
Cc1ccc(Nc2ccc(C(N)=O)cc2[N+](=O)[O-])cc1C | 2.7 | 1.5 | 8.6 | 7.0 | -5.9 | 2.1 | .
Cc1ccc(NC(=O)CC2C(=O)OCC3CCCCN32)cc1Cl (centres undefined) | -1.6 | 3.1 | 6.6 | -5.7 | 4.6 | 13.9 | .
Cn1cnc(S(=O)(=O)Nc2ccccc2C(=O)NCC2CC2)c1 | 2.1 | 2.1 | 17.1* | 5.6 | 3.5 | 0.1 | 4.3
CC1CCCN(C2=C(NS(=O)(=O)c3ccc(Br)cc3)C(=O)c3ccccc3C2=O)C1 (centres undefined) | 4.8 | -14.0 | 14.0 | 1.1 | -7.4 | 4.7 | .
CCOc1ccc(-n2cc(C(=O)NCCOC)c3cc(OC)c(OC)cc3c2=O)cc1 | 4.5 | -3.2 | 21.7* | 2.9 | 1.9 | -0.3 | -5.4
C[n+]1c(-c2ccccc2)cc2c(=Cc3ccccc3)c3ccccc3n21 | -14.4 | . | -68.0 | -107.6 | -17.0 | 6.3 | .
O=C(N1CCCC1)n1c(Cc2ccccc2)nc2ccccc21 | -4.0 | -3.7 | 19.3* | -1.0 | -1.6 | -2.9 | 1.8
Cc1csc(=O)n1CC(=O)OCC(=O)NC(C)c1ccc(F)cc1 (centres undefined) | 4.8 | -6.4 | 18.6* | 0.3 | -2.7 | 5.8 | 3.3
Cc1ccc(CN(C)C(=O)c2ccc(S(=O)(=O)N3CCCCCC3)cc2)o1 | 1.4 | . | 17.3* | 2.8 | 1.1 | 1.3 | 0.4
Cc1ccccc1NS(=O)(=O)c1ccc(C(=O)N2CCN(S(=O)(=O)c3ccccc3)CC2)cc1 | 0.1 | -0.7 | 18.8* | 2.7 | 3.6 | -1.5 | -7.4
CCOC(=O)N/N=C/c1ccc(N(CC)CC)cc1O | 0.3 | -0.2 | 17.9* | 6.6 | -3.7 | -0.9 | -1.8
COc1ccc(N=C2SC(C(=O)O)CC(=O)N2Cc2ccc(OC)c(OC)c2)cc1 (centres undefined) | 0.1 | -1.3 | 80.1* | 3.6 | 2.1 | -0.9 | -0.6
CC(Sc1nc(-c2ccccc2)c(-c2ccccc2)[nH]1)C(=O)NCC1CCCO1 (centres undefined) | -5.7 | . | 20.5* | 4.4 | -1.0 | -3.7 | -1.7
S=C(NCCCCN(Cc1ccc(Cl)cc1)c1ccc(Br)cn1)NCCCc1cnc[nH]1 | . | . | 23.6* | 10.6 | -5.5 | 3.6 | 28.5*
COc1ccc(N2C(=O)c3n[nH]c(C(C)C)c3C2c2ccc(C)cc2)cc1 (centres undefined) | . | . | -7.2 | -7.8 | -4.2 | -2.3 | .
CCCOn1nnnc1-c1ccccc1 | 2.4 | 2.7 | 18.4* | 8.2 | 5.2 | -1.8 | 3.2
COc1cc(/C=N/NC(=O)CCn2c3ccccc3c3ccccc32)ccc1O | -11.2 | -3.9 | 18.2* | -5.7 | 0.4 | 0.0 | 11.8
O=C(CC1SC(=Nc2ccccc2)N(CCCO)C1=O)Nc1ccc(Cl)cc1 (centres undefined) | -18.1 | 6.9 | . | . | . | . | .
